Results as given in PubChem BioAssay.
Records with an inconclusive call do not appear.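 Rule for the calls, unless noted: active = cell viability at or below a set limit in both duplicate runs, the limit being the all-compound median minus 4 SD (cut at about 23% in these data, passing the limit was not always enough); inconclusive = no clear call, values can overlap the other calls; inactive = the rest.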

Tests used:
[1] = OD615 S. cerevisiae growth inhibition, permissive medium, pilot counter-assay, permissive growth control for S. cerevisiae lifespan shortening project (AID 705;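 active = growth inhibition above 25% in both replicates, a cutoff set 3 SD above the mean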); details: OD615, 24 h, at 10 µM, hits give high values
How it was run: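 Test system: Saccharomyces cerevisiae strain carrying genetically modified DeaD replicative-lifespan system; buffer or medium: SC raffinose/galactose permissive medium; dosing: one dose 10 µM, DMSO 0.25% final; times: 24 h exposure, 30 °C; measured by: OD at 615 nm; read-out basis: growth inhibition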

[2] = Restrictive medium S. cerevisiae growth inhibition, OD615, pilot screen of yeast lifespan reduction project, restrictive growth control (AID 706;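 active = growth inhibition above a set limit, 3 SD over mean compound inhibition, in both replicates, cut at about 43% in these data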;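 note: modified DeaD lifespan yeast strain shifted to restrictive glucose medium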); details: OD615, 48 h, at 10 µM, hits give high values
How it was run: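 material = engineered S. cerevisiae DeaD strain | buffer or medium = glucose-based CSMM-D restrictive medium | dosing = one concentration, 10 µM final, 0.25% DMSO | schedule = 4 h pre-growth plus 48 h compound exposure, 30 °C | detection = OD615 absorbance reading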

[3] = viability gain of MRP-1-high H69AR cells under doxorubicin, pilot screen, MRP-1 activator project, CellTiter-Glo, duplicate (AID 807;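 active = viability increase at or above a cutoff of the median across tested compounds plus 3 SD, cut at about 8.5% in these data, passing the limit was not always enough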;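 note: compound pretreatment 18-22 h then 72 h combined with doxorubicin; 0% = doxorubicin alone and 100% = vehicle without doxorubicin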); details: H69AR viability with doxorubicin, CellTiter-Glo luminescence; at 10 µM; hits give high values
[4] = growth suppression of beta-catenin knockout HCT116, pilot screen, human colon tumor cells (AID 823); details: CellTiter-Glo, 60 h, at 10 µM, hits give low values;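 note: 0% = wells killed by 20 µM Hyamine and 100% = untreated DMSO cell wells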
[5] = growth suppression of PTEN-deleted HCT116, pilot screen, cell-based, HCT116 clonal line, CellTiter-Glo (AID 824;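 active = viability at or below 27.92% in each of two runs, the all-compound median minus 4 SD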;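 note: 0% = 20 µM Hyamine control and 100% = vehicle cell control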); details: 60 h, at 10 µM, hits give low values
[6] = inhibitors of the yeast RAM network, pilot screen, dse1pr::URA3 reporter, 5-FOA selection (AID 869;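 active = inhibition over a set limit, the all-compound mean plus 3 SD, in both replicate runs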;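 note: 0% = DMSO wells with no growth and 100% = 10 µM 1-NA-PP1 with full growth; RAM network block rescues cells from 5-FOA so hits raise OD615 growth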); details: S. cerevisiae dse1pr::URA3 5-FOA growth, OD615, 2 d; at 10 µM; hits give high values; strain carries analog-sensitive mutant Cbk1 kinase
[7] = RAM signaling pathway blockade in yeast – S. cerevisiae, Pdr1DBD-CYC8 efflux-inhibited sensitized strain, primary screen (AID 1298;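 active = RAM network inhibition above 8.4% in each of two replicates, 3 SD over the compound average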;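 note: 0% = DMSO untreated cells without growth and 100% = 10 µM 1-NA-PP1 full growth; higher means more yeast growth rescued from 5-FOA killing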); details: S. cerevisiae cbk1-as DSE1-URA3 strain, 5-FOA growth OD615, 2 d; at 50 µM; hits give high values

CC(=O)CCC(=O)NCCc1ccccc1F
inactive: growth inhibition [1] -5.29% | growth inhibition [2] 9.55% | viability increase [3] 0.02% | viability [4] 94.8% | viability [5] 97.2% | inhibition [6] 0.02% | RAM network inhibition [7] 0.25%

O=c1nc2scc(-c3ccccc3)n2c2ccccc12
inactive: growth inhibition [1] -14.7% | growth inhibition [2] -0.83% | viability increase [3] -2.24% | viability [4] 94.1% | viability [5] 97.1% | inhibition [6] 4.32% | RAM network inhibition [7] 7.95%

CCOC(=O)c1ccc(NC(=O)C2CCN(S(=O)(=O)c3ccccc3)CC2)cc1
inactive: growth inhibition [1] -12.1% | growth inhibition [2] -10.7% | viability increase [3] -2.54% | viability [4] 66.4% | viability [5] 70.2% | inhibition [6] 1.47% | RAM network inhibition [7] 6.37%

CC(=O)Nc1ccc(OC/C=C(\C)Cl)cc1
inactive: growth inhibition [1] -16.6% | growth inhibition [2] -7.54% | viability increase [3] -1.2% | viability [4] 101% | viability [5] 101% | inhibition [6] 0.895% | RAM network inhibition [7] 2.95%

COc1cccc(NC2=CC(=O)CC(C)(C)C2)c1
inactive: growth inhibition [1] 4.23% | growth inhibition [2] 0.02% | viability increase [3] -0.06% | viability [4] 95% | viability [5] 99.2% | inhibition [6] 0.5% | RAM network inhibition [7] 1.95%

O=C(Nc1ccc2c(c1)OCO2)c1cc(C2CC2)on1
inactive: growth inhibition [1] -12.5% | growth inhibition [2] -18% | viability increase [3] -3.41% | viability [4] 84.9% | viability [5] 88.8% | inhibition [6] 1% | RAM network inhibition [7] 3.09%

COc1ccc(NC(C)=O)c2nc(C)c(C)nc12
inactive: growth inhibition [1] 7.39% | growth inhibition [2] -2.71% | viability increase [3] -3.32% | viability [4] 98% | viability [5] 93.9% | inhibition [6] 1.17% | RAM network inhibition [7] 1.29%

CCC1CCCCN1C(=O)CSc1nc(N)c(NC(=O)c2ccco2)c(=O)[nH]1 (stereo unspecified)
inactive: growth inhibition [1] 12.5% | growth inhibition [2] 10.7% | viability increase [3] -2.48% | viability [4] 106% | viability [5] 99% | inhibition [6] 2.09% | RAM network inhibition [7] 2.2%

CCOC(=O)c1ccc(NS(=O)(=O)c2cc(-c3nnnn3CC)ccc2OC)cc1
inactive: growth inhibition [1] -0.78% | growth inhibition [2] -5.39% | viability increase [3] -2.01% | viability [4] 92.5% | viability [5] 90.2% | inhibition [6] 1.56% | RAM network inhibition [7] 6.36%

COc1cccc(OC)c1C(=O)Nc1nnc(C(C)C)s1
inactive: growth inhibition [1] -6.36% | growth inhibition [2] 6.23% | viability increase [3] -1.98% | viability [4] 89.9% | viability [5] 85.1% | inhibition [6] 2.25% | RAM network inhibition [7] 0.97%

Oc1cnn(-c2ccccc2)c1
inactive: growth inhibition [1] -0.88% | growth inhibition [2] 3.54% | viability increase [3] -5.6% | viability [4] 92.8% | viability [5] 94.3% | inhibition [6] 0.91% | RAM network inhibition [7] -0.83%

CCC(C)NC(=O)CCCCCn1c(=O)[nH]c2cc(OC)c(OC)cc2c1=O (stereo unspecified)
inactive: growth inhibition [1] -18.5% | growth inhibition [2] -7.55% | viability increase [3] -2.36% | viability [4] 88% | viability [5] 93% | inhibition [6] 0.065% | RAM network inhibition [7] 2.96%

O=C1CCc2cc(S(=O)(=O)NC(C(=O)NCc3cccnc3)c3ccccc3)ccc2N1 (stereo unspecified)
inactive: growth inhibition [1] -5.88% | growth inhibition [2] 4.59% | viability increase [3] -2.98% | viability [4] 100% | viability [5] 98.3% | inhibition [6] -0.185% | RAM network inhibition [7] 3.79%

CC(=O)Nc1ccc(NC(=O)c2ccco2)cc1
inactive: growth inhibition [1] -9.41% | growth inhibition [2] -14.5% | viability increase [3] -2.09% | viability [4] 94.1% | viability [5] 96.8% | inhibition [6] -0.19% | RAM network inhibition [7] 2.4%

O=C(c1ccco1)c1cn[nH]c1-c1ccc(Cl)cc1O
inactive: growth inhibition [1] -6.04% | growth inhibition [2] -8.45% | viability increase [3] -2.19% | viability [4] 95.6% | viability [5] 83.4% | inhibition [6] 1.42% | RAM network inhibition [7] 0.57%

COc1ccc(N2CCN(C(=O)c3ccc(CS(=O)(=O)c4ccc(OC)cc4)o3)CC2)cc1
inactive: growth inhibition [1] -9.34% | growth inhibition [2] -3.61% | viability increase [3] -1.85% | viability [4] 92.1% | viability [5] 79.2% | inhibition [6] 1.83% | RAM network inhibition [7] 4.78%

CCCCCn1c(=O)[nH]c2cc(C(=O)O)ccc2c1=O
inactive: growth inhibition [1] -13.9% | growth inhibition [2] -12.1% | viability increase [3] -1.3% | viability [4] 102% | viability [5] 90.7% | inhibition [6] 1.91% | RAM network inhibition [7] 2.2%

c1ccc2cc3[nH]c(CN4CCCCC4)nc3cc2c1
inactive: growth inhibition [1] -19.8% | growth inhibition [2] -13.4% | viability increase [3] -2.94% | viability [4] 95.9% | viability [5] 87.6% | inhibition [6] 1.58% | RAM network inhibition [7] 5.29%
